Screening results deposited in PubChem by several laboratories.
The list is not random: actives were taken first. Their share in the collection is about 3.6%.
HCV NS3 hel inh: inhibitors of Hepatitis C virus NS3 helicase | 290,000 compounds, 0.56% hits | NS3 helicase DNA unwinding, Cy5 molecular beacon fluorescence | inhibition, % at 10.9 µM;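 active = inhibition above the mean of all tested compounds plus 3 SD, set per campaign, cut at about 35% in these data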;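 also: 0% = DMSO wells and 100% = thioflavine S control wells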
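Assay system: hepatitis C virus NS3 helicase domain fragment enzyme. Also added: annealed dual-labelled DNA beacon duplex, ATP-started. Timing: 1 h reaction at 25 °C, ATP-initiated. Technique: Cy5 fluorescence at 0 and 60 min, beacon hairpin quenching. Evaluation: % inhibition of unwinding. Replication: one well per compound.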
GRIN3A LBD mod: modulates the human NR3A ligand-binding domain | NR3A LBD differential scanning fluorimetry, Tm shift; 0% = protein alone, 100% = glycine-bound protein | Tm shift relative to glycine control, % at 25 µM | 340,000 compounds, 2.5% hits | AID 1259313;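 active = melting temperature shift of at least 10% of the positive control shift, at one fixed dose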
EBNA-1 inh: blocks EBNA-1 binding to DNA; EBNA-1 DNA binding, fluorescence polarization; inhibition, % at 14.8 µM; 300,000 compounds, 0.34% hits; in the data active = inhibition above about 28%
ZTA DNA inh: counter-screen for EBNA-1 inhibitors: inhibitors of Epstein-Barr virus ZTA; P03206; ZTA-DNA binding, fluorescence polarization; inhibition, % at 11 µM; 320,000 compounds, 0.15% hits; AID 2234; in the data active = inhibition above about 33%
Target sequence (P03206 whole entry, looked up): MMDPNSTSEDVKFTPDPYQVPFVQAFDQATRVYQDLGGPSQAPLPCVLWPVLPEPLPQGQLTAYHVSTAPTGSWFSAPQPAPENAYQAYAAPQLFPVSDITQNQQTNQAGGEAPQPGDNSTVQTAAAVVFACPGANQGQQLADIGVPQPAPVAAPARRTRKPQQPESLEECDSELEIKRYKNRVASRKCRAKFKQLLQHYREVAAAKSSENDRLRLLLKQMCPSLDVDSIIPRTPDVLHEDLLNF
FGF22 binding: shifts melting point of recombinant human FGF22; Q9HCT0; recombinant FGF22 thermal shift, SYPRO orange fluorescence; percent of sucrose octasulfate shift, DMSO zero; activity (Tm shift, normalised), % at 9.99 µM; 340,000 compounds, 1.5% hits; AID 651658;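 active = mean Tm shift, scaled 0 neutral to 100 positive control, at about 1.3% or above, every replicate too, limit read from the data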
Target sequence (Q9HCT0 whole entry, looked up): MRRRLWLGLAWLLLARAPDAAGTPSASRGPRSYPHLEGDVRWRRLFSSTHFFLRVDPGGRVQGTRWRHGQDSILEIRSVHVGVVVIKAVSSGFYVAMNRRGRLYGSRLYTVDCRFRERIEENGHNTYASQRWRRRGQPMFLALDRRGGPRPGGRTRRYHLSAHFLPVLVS
FID counter: counter-screen for HCV NS3 helicase inhibitors: DNA intercalator displacement | 290,000 compounds, 0.17% hits | DNA fluorescent intercalator displacement, fluorescence | inhibition, % at 7.9 µM | AID 1845; in the data active = inhibition above about 37%;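 also: 0% = vehicle and 100% = reference compound; higher means more ethidium bromide displaced from hairpin DNA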
The depositor's hits bear a star; / = no result given.

SMILES | HCV NS3 hel inh | GRIN3A LBD mod | EBNA-1 inh | ZTA DNA inh | FGF22 binding | FID counter
C[C@H](CO)N1C[C@H](C)[C@@H](CN(C)Cc2ccc(C(=O)O)cc2)Oc2ccc(NC(=O)Cc3cn(C)c4ccccc34)cc2CC1=O | / | / | / | / | 0 | /
Cc1ccc(-c2cc(C(=O)N/N=C/c3c[nH]c4ccccc34)[nH]n2)cc1 | 8 | 27* | / | / | 1 | 7
O=C(Cc1ccncc1)NCC[C@H]1CC[C@H](NS(=O)(=O)c2ccccc2Cl)[C@H](CO)O1 | / | / | / | / | 0 | /
Cc1ccc(C)c(NC(=O)CSc2ccc(-c3cccs3)nn2)c1 | -1 | -1 | 25 | 12 | / | -7
CC(=O)N1CCc2cc(N=NC3=C(O)CC(C)(C)CC3=O)ccc21 | 5 | -3 | 2 | 11 | 43* | -18
CO[C@@H]1CN(C)C(=O)c2ccc(NC(=O)C3CCC3)cc2OC[C@@H](C)N(C(=O)NC(C)C)C[C@H]1C | / | / | / | / | 0 | /
CC(=O)c1cccc(NC(=S)NCCc2ccc(F)cc2)c1 | -4 | -8 | -2 | -5 | 44* | -7
CCC(=O)N1CC2(C1)CN(C(=O)Nc1ccccc1F)[C@@H](CO)c1[nH]c3cc(OC)ccc3c12 | / | / | / | / | 0 | /
Cc1cc(C)n2c3c(c(C#N)c2n1)CCCC3 | -2 | -4 | 5 | 1 | / | -6
Cc1ccc(S(=O)(=O)N2C[C@H]3C(=O)C[C@@H](c4ccccc4F)N(S(=O)(=O)c4ccc(C)cc4)[C@H]3C[C@H]2c2cccc3ccccc23)cc1 | / | / | / | / | 43* | /
COc1ccc(NC(=O)Nc2ccc3c(c2)CC(=O)N([C@H](C)CO)C[C@H](C)[C@H](CN(C)C(=O)Nc2ccc(F)cc2)O3)cc1 | / | / | / | / | -1 | /
C#CCOCCOCCOCCNc1nc(N2CCN(C(=O)C([C@@H](C)O)n3cc([C@@H](N)CCCCN)nn3)CC2)nc(N2CCN(C(=O)[C@H](CCCCN)n3cc([C@@H](N)[C@H](C)CC)nn3)CC2)n1 (stereo partly specified) | / | 3 | / | / | 0 | /
N#C/C(=C\c1ccc(-c2ccccc2)cc1)c1nc(-c2ccco2)cs1 | 6 | 28* | -2 | -25 | 0 | -2
Fc1ccccc1-c1ccc(/C=N/Nc2nc3ccccc3[nH]2)o1 | -17 | 21* | -8 | -7 | 0 | -6
COc1cc(-c2ccc3c(=O)c4ccccc4n(C)c3c2)cc(OC)c1OC | -11 | -28 | 9 | 8 | 0 | -27
O=C(Nc1ccc(-c2cn3ccccc3n2)cc1)c1ccco1 | -5 | 24* | -1 | -22 | 0 | -2
O=C(N/N=C/c1cc2c(cc1Cl)OCO2)c1ccc2c(c1)OCCO2 | -3 | -1 | -2 | -8 | 0 | -3
COc1ccc(CNCCC(c2ccc(F)cc2)c2ccc(OC(C)C)cc2)cc1OC (stereo unspecified) | -75 | -2 | 0 | -10 | 0 | 38*
O=C(N/N=C/c1c[nH]c2ccccc12)c1cc(-c2ccccc2)n[nH]1 | 4 | 31* | -7 | -9 | 0 | -1
Cc1cccc(C(=O)O/N=C(\N)c2ccc(Cl)cc2)c1 | -10 | 11* | -10 | 0 | 0 | -5
CCC(C)(C)c1ccc(OCCCC[n+]2ccc(C)cc2)c(C(C)(C)CC)c1 | -69 | -4 | 2 | 0 | / | 46*
COc1ccc(N2CCN(C(CNC(=O)C(=O)NCC3CCCO3)c3ccco3)CC2)cc1 (stereo unspecified) | 9 | 10* | 2 | 0 | 0 | -25
CCCN1CCC2(CC1)CN(Cc1ccccc1OC)[C@H](CO)c1c2c2ccc(OC)cc2n1C | / | / | / | / | 0 | /
O=C(CCCOc1ccc(Cl)cc1Cl)N/N=C/c1ccccc1O | -7 | 18* | 15 | 3 | / | -8
Cn1c(N)c(C(=O)COC(=O)c2ccc(Cl)nc2)c(=O)n(C)c1=O | 7 | -1 | 6 | 9 | 43* | -6
SMILES | HCV NS3 hel inh | GRIN3A LBD mod | EBNA-1 inh | ZTA DNA inh | FGF22 binding | FID counter
CCc1cc(-c2[nH]ncc2-c2ccc(OC)cc2)c(O)cc1O | -10 | 41* | 4 | -2 | 0 | -4
CCOc1cccc(NC(=O)C2CCCN(S(=O)(=O)c3ccc(-n4cnnn4)cc3)C2)c1 (stereo unspecified) | 2 | -3 | 2 | -14 | / | 3
COc1cc(OC)c(-c2sc(Nc3ccccc3)n[n+]2-c2ccc(F)cc2)cc1OC | 27 | -3 | 3 | -1 | 0 | -5
COc1cc(C(=O)Nc2cccc(-c3nnc(-c4ccco4)o3)c2)ccc1OC(C)=O | -5 | -5 | 3 | 3 | 44* | -31
C[C@H](CO)N1C[C@H](C)[C@@H](CN(C)C)Oc2c(NC(=O)Nc3ccc(C(F)(F)F)cc3)cccc2C1=O | / | / | / | / | 0 | /
C[C@H]1CCCCO[C@H](CN(C)C(=O)Nc2ccc3c(c2)OCO3)[C@@H](C)CN([C@@H](C)CO)C(=O)c2cc(NS(C)(=O)=O)ccc2O1 | / | / | / | / | 0 | /
O=C(N[C@H]1CC[C@@H](CCNS(=O)(=O)c2ccc(F)cc2)O[C@H]1CO)C1CCOCC1 | / | / | / | / | 0 | /
CC(=O)OC1(C(C)=O)CCC2C3CC4OC45CC(O)CCC5(C)C3CCC21C (stereo unspecified) | / | -1 | / | / | 0 | /
O=C(COC(=O)Cc1ccc(Br)cc1)NC1CCCC1 | / | -1 | / | / | 43* | /
COc1ccc(NC(=O)N2C[C@H](O)COC[C@@H]3O[C@H](CC(=O)N4CCOCC4)CC[C@H]32)cc1 | / | / | / | / | 0 | /
CC12CCCc3c(O)cc(=O)n(c31)-c1ccccc12 (stereo unspecified) | 7 | 21* | -3 | 5 | / | 0
O=C(CN1CCOCC1)N[C@@H]1CC[C@H](CCNC(=O)C2CCC2)O[C@H]1CO | / | / | / | / | 0 | /
COCC#Cc1cnc2c(c1)C(=O)N([C@H](C)CO)C[C@@H](C)[C@H](CN(C)S(=O)(=O)c1ccccc1)O2 | / | / | / | / | 0 | /
CSC1=NC2(CC(c3ccccc3)Oc3cc(O)ccc32)CC(C)(C)N1 (stereo unspecified) | -17 | 11* | -2 | -6 | / | 23
COc1ccc(NC(=O)c2ccc(NC(=O)CN3CCN(c4ccccc4)CC3)cc2)cc1 | / | 19* | / | / | 0 | /
COC(=O)c1ccc(NC(=O)Nc2ccc3c(c2)OCO3)cc1 | 1 | 24* | -4 | -13 | 0 | 0
CCCNC(=O)N1[C@H](CO)[C@H](c2ccccc2)C12CN(C(=O)CC)C2 | / | / | / | / | 0 | /
COc1ccc(-c2cc3ccc(OC)cc3cn2)cc1 | / | 41* | / | 9 | 0 | /
CCOC(=O)C1=C(C)NC(=S)NC1c1ccsc1 (stereo unspecified) | 9 | -1 | 9 | 6 | 43* | -3
CCCCOC(=O)c1ccc(NC(=O)/C=C/c2cccs2)cc1 | -7 | 19* | -2 | -3 | / | -4
O=C(O)c1cc(-n2nnnc2SCc2ccccc2F)ccc1Cl | 12 | 2 | -8 | -4 | 43* | -12
O=C(O)c1cc(NN=Nc2cccc(S(=O)(=O)O)c2)cc([N+](=O)[O-])c1 | 8 | 10* | 0 | 2 | 1 | -1
CCOc1cc(/C=N/NC(N)=O)ccc1OCC(=O)Nc1ccc(C)c(C)c1 | -7 | -2 | 2 | 0 | 1 | -5
Nc1nonc1-n1nnc(C(=O)N/N=C/c2cc(Br)ccc2O)c1CNc1ccccc1 | -7 | 23* | -11 | -5 | 0 | 15
CC(C)NC(=O)N(C)C[C@H]1Oc2ccc(NS(=O)(=O)c3cn(C)cn3)cc2C(=O)N([C@H](C)CO)C[C@H]1C | / | / | / | / | 0 | /
C[C@@H]1CN([C@H](C)CO)C(=O)c2cc(NC(=O)CCC(F)(F)F)ccc2O[C@H]1CN(C)Cc1ccc(C(=O)Nc2ccccc2N)cc1 | / | / | / | / | 0 | /
